# pKd: −log10 of the molar value.
# How the values were obtained:
# [1] = biological target: Siglec-9 (Siglec-9d1–d3-Fc) (Homo sapiens, UniProt Q9Y336); assay: 19F T2 CPMG filtered NMR competitive displacement assay, Siglec-9; format: binding
# Summary of the method: (§1)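 Siglec-15 ECD (d1–d2, residues 20–263) fused to mVENUS, or Siglec-9 d1–d3 (residues 18–336) fused to human IgG1 Fc with C-terminal His6. Both transiently expressed in HEK293F and purified by Ni-NTA then SEC. Siglec-9 15 μM or Siglec-15 25 μM, with 10 equiv difluoroacetamide spy, titrated with increasing competitor equivalents. One decoupled 19F CPMG spectrum per sample (200 ms filter) at 600 MHz, 298 K, in 20 mM Tris pH 8, 300 mM NaCl, 10% D2O, with 100 μM TFA reference.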
# [2] = biological target: T1, Siglec-15 (Siglec-15d1–d2-mVENUS) (Homo sapiens, UniProt Q6ZMC9); assay: 19F T2 CPMG filtered NMR competitive displacement assay, Siglec-15; format: binding
# T1 sequence (Q6ZMC9 20-263): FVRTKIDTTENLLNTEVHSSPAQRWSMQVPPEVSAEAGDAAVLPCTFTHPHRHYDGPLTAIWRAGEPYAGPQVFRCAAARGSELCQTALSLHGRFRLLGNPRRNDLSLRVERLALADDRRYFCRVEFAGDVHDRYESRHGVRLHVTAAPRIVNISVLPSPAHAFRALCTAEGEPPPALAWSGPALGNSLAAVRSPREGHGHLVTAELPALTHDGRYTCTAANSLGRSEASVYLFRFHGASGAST
# Summary of the method: as §1
# [3] = read-out: lower KD limit, semiquantitative, from displacement
# Chain of Siglec-9 (Siglec-9d1–d3-Fc) (Q9Y336 18-336): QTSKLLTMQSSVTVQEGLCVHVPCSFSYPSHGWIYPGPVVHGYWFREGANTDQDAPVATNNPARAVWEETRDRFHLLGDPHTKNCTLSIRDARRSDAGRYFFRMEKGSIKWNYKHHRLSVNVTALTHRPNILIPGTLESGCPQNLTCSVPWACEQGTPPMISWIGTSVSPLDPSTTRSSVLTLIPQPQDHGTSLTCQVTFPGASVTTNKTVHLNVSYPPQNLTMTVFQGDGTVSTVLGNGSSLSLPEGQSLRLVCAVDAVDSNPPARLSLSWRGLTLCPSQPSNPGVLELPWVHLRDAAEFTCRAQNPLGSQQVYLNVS
substance,measurement,setting,value
"6′-sialyl N-acetyl-D-lactosamine aminoethylglycoside [α2,6SLN]",displacement of the spy molecule,"[1]; 320 equivalents of competitor, Siglec-9 15 μM + 10 equiv diF α2,6SLN",21%
same,pKd,[1]; [3],≤ 2.52
same,displacement of the spy molecule,"[2]; 300 equivalents of competitor, Siglec-15 25 μM + 10 equiv diF α2,6SLN",22%
same,pKd,[2]; [3],≤ 2.30

# — PMC11234860 (Chemical Science, 2024)
